Test results as given in ChEMBL document CHEMBL1129589, “Anti-inflammatory 17beta-thioalkyl-16alpha,17alpha-ketal and -acetal androstanes: a new class of airway selective steroids for the treatment of asthma” (J Med Chem, 1996).

What was measured:
H35 = test: Induction of tyrosine aminotransferase activity in cultured rat liver H4IIE cells.; type: functional; details: read-out: ED50 (the source's name)
In short: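 Confluent H4IIE rat hepatoma cells (4-day culture) incubated overnight with steroid at 0-100 nM, in triplicate wells. Lysate equilibrated at 37 °C with α-ketoglutarate and pyridoxal phosphate in phosphate buffer, pH 7.3.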

Rattus norvegicus [1] = test: In vivo inhibition of Rat lung edema following i.t. administration.; type: functional; details: inhaled or nasal
Rattus norvegicus [2] = test: In vivo suppression of thymus weight by 30% following i.t. administration.; type: functional; details: inhaled or nasal
In short: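 Male Sprague-Dawley rats (~350 g, six per group) dosed intratracheally under halothane anesthesia at 0 and 24 h. Vehicle: 1% carboxymethyl cellulose/0.2% Tween 80 suspension, sonicated. First dose given with saline, second with Sephadex G200 (final 5 mg/mL). Rats killed at 48 h; lungs and thymus weighed. Doses reducing Sephadex-induced edema and thymus weight by 30% calculated.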

Glucocorticoid receptor = target: T1, Glucocorticoid receptor (Rattus norvegicus, UniProt P06536); test: Steroid binding against the rat thymus glucocorticoid receptor
T1 sequence (P06536 whole entry): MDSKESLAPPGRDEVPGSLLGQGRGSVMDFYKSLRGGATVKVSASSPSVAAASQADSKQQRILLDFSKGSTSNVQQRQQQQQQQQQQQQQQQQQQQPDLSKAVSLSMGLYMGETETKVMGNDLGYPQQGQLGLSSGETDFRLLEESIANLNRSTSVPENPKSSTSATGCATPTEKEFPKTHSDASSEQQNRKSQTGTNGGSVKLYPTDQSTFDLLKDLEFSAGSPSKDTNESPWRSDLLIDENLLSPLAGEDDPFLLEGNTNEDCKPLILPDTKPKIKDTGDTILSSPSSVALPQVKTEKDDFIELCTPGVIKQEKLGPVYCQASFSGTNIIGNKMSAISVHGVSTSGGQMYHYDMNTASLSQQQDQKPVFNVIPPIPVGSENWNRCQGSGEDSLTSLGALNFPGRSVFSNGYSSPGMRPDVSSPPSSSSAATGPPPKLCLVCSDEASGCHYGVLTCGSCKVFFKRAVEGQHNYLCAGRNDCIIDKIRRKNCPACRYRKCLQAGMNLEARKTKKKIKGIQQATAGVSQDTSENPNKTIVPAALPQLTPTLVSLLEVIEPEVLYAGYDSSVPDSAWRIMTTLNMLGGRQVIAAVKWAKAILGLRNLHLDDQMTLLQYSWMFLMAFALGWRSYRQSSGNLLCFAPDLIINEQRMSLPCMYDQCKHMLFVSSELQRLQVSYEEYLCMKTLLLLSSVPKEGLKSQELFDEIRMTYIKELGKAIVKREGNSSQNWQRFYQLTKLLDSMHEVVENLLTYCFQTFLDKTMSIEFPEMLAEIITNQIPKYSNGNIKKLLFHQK

Rattus norvegicus [3] = test: Selectivity ratio of Topical vs Systemic routes of administration.; type: functional
In short: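 Male Sprague-Dawley rats (about 350 g, six per group) received the steroid intratracheally under halothane. It was suspended in 1% carboxymethyl cellulose/0.2% Tween 80 and given at 0 h with saline and at 24 h with Sephadex G200 (final 5 mg/mL). At 48 h, lungs and thymus were weighed. The ratio compares doses giving 30% reduction of lung edema and of thymus weight in the same animals.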

Rattus norvegicus [4] = test: Selectivity ratio of Topical vs Systemic routes of administration; type: functional
In short: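 Male Sprague-Dawley rats (about 350 g, six per group) were dosed intratracheally under halothane at 0 and 24 h, as a sonicated suspension in 1% carboxymethyl cellulose/0.2% Tween 80. The first dose was given with saline, the second with Sephadex G200 (final 5 mg/mL). Lungs and thymus were weighed at 48 h. The ratio compares doses reducing edema and thymus weight by 30%, both measured in the same animals.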

Structure (SMILES): CCC[C@@H]1O[C@@H]2CC3C4CCC5=CC(=O)CC[C@]5(C)[C@@]4(F)[C@@H](O)C[C@]3(C)[C@]2(SC)O1 (stereo partly drawn)
- EC50 (H35): 0.7 nM
- ED50 (Rattus norvegicus [1]): 3.6 mg/kg
- ED50 (Rattus norvegicus [2]): 5.2 mg/kg

Structure (SMILES): CCC[C@@H]1O[C@@H]2CC3C4C[C@H](F)C5=CC(=O)C=C[C@]5(C)[C@@]4(F)[C@@H](O)C[C@]3(C)[C@]2(SCF)O1 (stereo partly drawn)
- EC50 (H35): 0.3 nM
- IC50 (Glucocorticoid receptor): 2.2 nM
- ED50 (Rattus norvegicus [1]): 0.3 mg/kg
- ED50 (Rattus norvegicus [2]): 4.6 mg/kg
- Selectivity (Rattus norvegicus [3]): 0.065

Structure (SMILES): CCC[C@@H]1O[C@@H]2CC3C4CCC5=CC(=O)C=C[C@]5(C)[C@@]4(F)[C@@H](O)C[C@]3(C)[C@]2(SCF)O1 (stereo partly drawn)
- EC50 (H35): 1.2 nM
- IC50 (Glucocorticoid receptor): 3.3 nM
- ED50 (Rattus norvegicus [1]): > 3 mg/kg
- ED50 (Rattus norvegicus [2]): 4 mg/kg
- Selectivity (Rattus norvegicus [3]): >0.75

Structure (SMILES): CS[C@@]12OC(C)(C)O[C@@H]1CC1C3C[C@H](F)C4=CC(=O)C=C[C@]4(C)[C@@]3(F)[C@@H](O)C[C@@]12C (stereo partly drawn)
- EC50 (H35): 0.2 nM
- IC50 (Glucocorticoid receptor): 2.2 nM
- ED50 (Rattus norvegicus [1]): 1.3 mg/kg
- ED50 (Rattus norvegicus [2]): 3.2 mg/kg
- Selectivity (Rattus norvegicus [3]): 0.4

Structure (SMILES): CC1(C)O[C@@H]2C[C@H]3[C@@H]4C[C@H](F)C5=CC(=O)C=C[C@]5(C)[C@@]4(F)[C@@H](O)C[C@]3(C)[C@]2(SCF)O1
- EC50 (H35): 1 nM
- IC50 (Glucocorticoid receptor): 4.3 nM
- ED50 (Rattus norvegicus [1]): 0.07 mg/kg
- ED50 (Rattus norvegicus [2]): 1.9 mg/kg
- Selectivity (Rattus norvegicus [3]): 0.037

Structure (SMILES): CS[C@@]12OC(C)(C)O[C@@H]1CC1C3CCC4=CC(=O)C=C[C@]4(C)[C@@]3(F)[C@@H](O)C[C@@]12C (stereo partly drawn)
- EC50 (H35): 0.2 nM
- IC50 (Glucocorticoid receptor): 1.6 nM
- ED50 (Rattus norvegicus [1]): 0.3 mg/kg
- ED50 (Rattus norvegicus [2]): 0.9 mg/kg
- Selectivity (Rattus norvegicus [3]): 0.33

Structure (SMILES): CCC[C@@H]1O[C@@H]2CC3C4C[C@H](F)C5=CC(=O)CC[C@]5(C)[C@@]4(F)[C@@H](O)C[C@]3(C)[C@]2(SC)O1 (stereo partly drawn)
- EC50 (H35): 0.3 nM
- IC50 (Glucocorticoid receptor): 2.2 nM
- ED50 (Rattus norvegicus [1]): 0.06 mg/kg
- ED50 (Rattus norvegicus [2]): 1 mg/kg
- Selectivity (Rattus norvegicus [3]): 0.06

Structure (SMILES): CCCC1O[C@@H]2C[C@H]3[C@@H]4CCC5=CC(=O)C=C[C@]5(C)[C@H]4[C@@H](O)C[C@]3(C)[C@]2(C(=O)CO)O1 (stereo partly drawn) [BUDESONIDE]
- EC50 (H35): 0.2 nM
- IC50 (Glucocorticoid receptor): 2.9 nM
- ED50 (Rattus norvegicus [1]): 0.39 mg/kg
- ED50 (Rattus norvegicus [2]): 0.96 mg/kg
- Selectivity (Rattus norvegicus [3]): 0.4

Structure (SMILES): CCC[C@@H]1O[C@@H]2CC3C4C[C@H](F)C5=CC(=O)C=C[C@]5(C)[C@@]4(F)[C@@H](O)C[C@]3(C)[C@]2(SC)O1 (stereo partly drawn)
- EC50 (H35): 0.4 nM
- IC50 (Glucocorticoid receptor): 2.4 nM
- ED50 (Rattus norvegicus [1]): 0.11 mg/kg
- ED50 (Rattus norvegicus [2]): 0.54 mg/kg
- Selectivity (Rattus norvegicus [3]): 0.2

Structure (SMILES): CCC(=O)O[C@]1(C(=O)SCF)C(C)C[C@H]2[C@@H]3C[C@H](F)C4=CC(=O)C=C[C@]4(C)[C@@]3(F)[C@@H](O)C[C@@]21C (single isomer, unassigned) [FLUTICASONE PROPIONATE]
- EC50 (H35): 0.1 nM
- ED50 (Rattus norvegicus [1]): 0.05 mg/kg
- ED50 (Rattus norvegicus [2]): 0.47 mg/kg

Structure (SMILES): CC=C[C@@H]1O[C@@H]2C[C@H]3[C@@H]4CCC5=CC(=O)C=C[C@]5(C)[C@@]4(F)[C@@H](O)C[C@]3(C)[C@]2(SC)O1
- EC50 (H35): 1.1 nM
- IC50 (Glucocorticoid receptor): 1.8 nM
- ED50 (Rattus norvegicus [1]): > 3 mg/kg
- ED50 (Rattus norvegicus [2]): 1.1 mg/kg
- Selectivity (Rattus norvegicus [3]): >2.73

Structure (SMILES): CC1(C)O[C@@H]2C[C@H]3[C@@H]4CCC5=CC(=O)C=C[C@]5(C)[C@@]4(F)[C@@H](O)C[C@]3(C)[C@]2(S(C)(=O)=O)O1
- EC50 (H35): 13 nM
- IC50 (Glucocorticoid receptor): 5.3 nM
- ED50 (Rattus norvegicus [1]): 2.2 mg/kg
- ED50 (Rattus norvegicus [2]): 1.4 mg/kg
- Selectivity (Rattus norvegicus [3]): 1.57

Structure (SMILES): CC1(C)O[C@@H]2CC3C4CCC5=CC(=O)C=C[C@]5(C)[C@@]4(F)[C@@H](O)C[C@]3(C)[C@]2(Sc2ccccn2)O1 (stereo partly drawn)
- EC50 (H35): 50 nM
- IC50 (Glucocorticoid receptor): 22 nM
- ED50 (Rattus norvegicus [1]): > 3 mg/kg
- ED50 (Rattus norvegicus [2]): > 3 mg/kg

Structure (SMILES): CCS[C@]1(SC)CC[C@H]2[C@@H]3CCC4=CC(=O)C=C[C@]4(C)[C@@]3(F)[C@@H](O)C[C@@]21C
- EC50 (H35): 2 nM
- IC50 (Glucocorticoid receptor): 2.3 nM
- ED50 (Rattus norvegicus [1]): 2.1 mg/kg
- ED50 (Rattus norvegicus [2]): 1.1 mg/kg
- Selectivity (Rattus norvegicus [3]): 1.91

Structure (SMILES): CCC[C@@H]1O[C@@H]2CC3C4CCC5=CC(=O)C=C[C@]5(C)[C@@]4(F)[C@@H](O)C[C@]3(C)[C@]2([S+](C)[O-])O1 (stereo partly drawn)
- EC50 (H35): 23 nM
- IC50 (Glucocorticoid receptor): 3.2 nM
- ED50 (Rattus norvegicus [1]): > 3 mg/kg
- ED50 (Rattus norvegicus [2]): 3 mg/kg
- Selectivity (Rattus norvegicus [4]): >1

Structure (SMILES): CCC[C@@H]1O[C@@H]2CC3C4CCC5=CC(=O)C=C[C@]5(C)[C@@]4(F)[C@@H](O)C[C@]3(C)[C@]2(SC(C)C)O1 (stereo partly drawn)
- EC50 (H35): 7 nM
- IC50 (Glucocorticoid receptor): 5.5 nM
- ED50 (Rattus norvegicus [1]): > 3 mg/kg
- ED50 (Rattus norvegicus [2]): > 3 mg/kg

Structure (SMILES): CCC[C@@H]1O[C@@H]2CC3C4CCC5=CC(=O)C=C[C@]5(C)[C@@]4(F)[C@@H](O)C[C@]3(C)[C@]2(Sc2ccccn2)O1 (stereo partly drawn)
- EC50 (H35): > 100 nM
- IC50 (Glucocorticoid receptor): 12 nM
- ED50 (Rattus norvegicus [1]): > 3 mg/kg
- ED50 (Rattus norvegicus [2]): > 3 mg/kg

Structure (SMILES): CCC[C@@H]1O[C@@H]2CC3C4CCC5=CC(=O)C=C[C@]5(C)[C@@]4(F)[C@@H](O)C[C@]3(C)[C@]2(SC)O1 (stereo partly drawn)
- EC50 (H35): 1.7 nM
- IC50 (Glucocorticoid receptor): 1.7 nM
- ED50 (Rattus norvegicus [1]): > 1 mg/kg
- ED50 (Rattus norvegicus [2]): 1.8 mg/kg
- Selectivity (Rattus norvegicus [3]): >0.56

Structure (SMILES): CCC[C@@H]1O[C@@H]2CC3C4CCC5=CC(=O)C=C[C@]5(C)[C@@]4(F)[C@@H](O)C[C@]3(C)[C@]2(SCC)O1 (stereo partly drawn)
- EC50 (H35): 1.5 nM
- IC50 (Glucocorticoid receptor): 3.3 nM
- ED50 (Rattus norvegicus [1]): > 3 mg/kg
- ED50 (Rattus norvegicus [2]): 7 mg/kg
- Selectivity (Rattus norvegicus [3]): >0.43
